Converted amounts (≈) assume the structure as drawn. The source made the active and inactive calls. The rule behind the calls is not given here.
Legend:
[1] = biological target: T1, Metabotropic glutamate receptor 5 (Homo sapiens, UniProt P41594); assay: Displacement of [3H]M-MPEP from mGluR5 (unknown origin) at 1 uM measured after 60 mins relative to control
How it was run: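 Rat cerebrocortical membranes or membranes from A18 cells expressing human mGlu5a, incubated with [³H]M-MPEP and test compound at 1 µM in 50 mM Tris pH 7.6 with 2 mM MgCl₂ and 2 mM CaCl₂, 60 min at 25°C. Non-specific binding was taken with […]. Result is % displacement, run in duplicate or triplicate.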
Target sequence in this assay (P41594 21-1212 limits assumed): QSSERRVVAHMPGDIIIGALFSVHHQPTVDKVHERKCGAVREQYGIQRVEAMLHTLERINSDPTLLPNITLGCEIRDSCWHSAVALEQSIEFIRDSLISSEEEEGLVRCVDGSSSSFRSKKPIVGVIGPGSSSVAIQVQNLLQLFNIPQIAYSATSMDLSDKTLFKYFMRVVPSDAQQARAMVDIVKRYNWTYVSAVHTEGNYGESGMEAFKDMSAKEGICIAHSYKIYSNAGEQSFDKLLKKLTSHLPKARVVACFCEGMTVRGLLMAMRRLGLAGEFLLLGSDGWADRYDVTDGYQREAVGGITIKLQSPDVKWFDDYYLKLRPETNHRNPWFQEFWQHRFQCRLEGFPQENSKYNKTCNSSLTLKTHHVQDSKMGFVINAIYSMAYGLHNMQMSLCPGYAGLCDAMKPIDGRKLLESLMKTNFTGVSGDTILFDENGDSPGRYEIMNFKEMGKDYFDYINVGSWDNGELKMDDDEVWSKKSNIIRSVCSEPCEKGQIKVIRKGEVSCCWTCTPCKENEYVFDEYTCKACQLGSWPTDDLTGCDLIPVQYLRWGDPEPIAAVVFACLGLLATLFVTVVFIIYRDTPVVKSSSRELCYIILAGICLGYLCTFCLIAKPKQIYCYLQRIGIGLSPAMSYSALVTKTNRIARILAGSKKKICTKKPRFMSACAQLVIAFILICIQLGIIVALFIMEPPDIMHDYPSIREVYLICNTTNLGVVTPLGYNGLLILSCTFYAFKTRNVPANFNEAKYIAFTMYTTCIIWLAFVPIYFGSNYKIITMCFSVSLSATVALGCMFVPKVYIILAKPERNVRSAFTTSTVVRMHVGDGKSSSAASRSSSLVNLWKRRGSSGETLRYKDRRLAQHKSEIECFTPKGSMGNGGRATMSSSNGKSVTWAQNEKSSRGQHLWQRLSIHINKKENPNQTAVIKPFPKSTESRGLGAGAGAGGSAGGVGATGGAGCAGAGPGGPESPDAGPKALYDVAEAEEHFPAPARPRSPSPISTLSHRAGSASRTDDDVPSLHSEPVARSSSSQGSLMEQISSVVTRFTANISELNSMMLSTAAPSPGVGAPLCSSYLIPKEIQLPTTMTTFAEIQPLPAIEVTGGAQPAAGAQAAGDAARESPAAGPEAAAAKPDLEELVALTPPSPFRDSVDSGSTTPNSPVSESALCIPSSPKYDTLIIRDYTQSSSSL

[2] = Drug level in blood of rat at 10 mg/kg, ip at 40 mins post dose; assay type: ADME, organism-based; settings: read-out: Drug uptake
[3] = system: Rattus norvegicus; assay: Anxiolytic activity in ip dosed rat assessed as increase in water drinking time during punished period by Vogel punished drinking conflict test; assay type: functional; settings: read-out: MED
How it was run: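 Rats were water-deprived 48 h. On test day, compound was given i.p. in 5% Tween/distilled water at 1, 3 or 10 mg/kg, n=8 per dose. A 30-s unpunished drinking period followed. Comparison to vehicle was by ANOVA with Duncan post-hoc, giving MED.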

[4] = Aqueous solubility of the compound in water; assay type: physicochemical
[5] = biological target: T1, Metabotropic glutamate receptor 5; assay: Displacement of [3H]M-MPEP from mGluR5 (unknown origin) measured after 60 mins
How it was run: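 The [³H]M-MPEP competition used rat cortical membranes or human mGlu5a A18 cell membranes in Tris pH 7.6 buffer with MgCl₂ and CaCl₂, 60 min at 25°C. Curves were generally 7 concentrations in duplicate or triplicate. IC50 was converted to Ki by Cheng–Prusoff, with Kd from a Scatchard plot. Non-specific binding was defined with M-MPEP.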
Target sequence in this assay (P41594 whole entry): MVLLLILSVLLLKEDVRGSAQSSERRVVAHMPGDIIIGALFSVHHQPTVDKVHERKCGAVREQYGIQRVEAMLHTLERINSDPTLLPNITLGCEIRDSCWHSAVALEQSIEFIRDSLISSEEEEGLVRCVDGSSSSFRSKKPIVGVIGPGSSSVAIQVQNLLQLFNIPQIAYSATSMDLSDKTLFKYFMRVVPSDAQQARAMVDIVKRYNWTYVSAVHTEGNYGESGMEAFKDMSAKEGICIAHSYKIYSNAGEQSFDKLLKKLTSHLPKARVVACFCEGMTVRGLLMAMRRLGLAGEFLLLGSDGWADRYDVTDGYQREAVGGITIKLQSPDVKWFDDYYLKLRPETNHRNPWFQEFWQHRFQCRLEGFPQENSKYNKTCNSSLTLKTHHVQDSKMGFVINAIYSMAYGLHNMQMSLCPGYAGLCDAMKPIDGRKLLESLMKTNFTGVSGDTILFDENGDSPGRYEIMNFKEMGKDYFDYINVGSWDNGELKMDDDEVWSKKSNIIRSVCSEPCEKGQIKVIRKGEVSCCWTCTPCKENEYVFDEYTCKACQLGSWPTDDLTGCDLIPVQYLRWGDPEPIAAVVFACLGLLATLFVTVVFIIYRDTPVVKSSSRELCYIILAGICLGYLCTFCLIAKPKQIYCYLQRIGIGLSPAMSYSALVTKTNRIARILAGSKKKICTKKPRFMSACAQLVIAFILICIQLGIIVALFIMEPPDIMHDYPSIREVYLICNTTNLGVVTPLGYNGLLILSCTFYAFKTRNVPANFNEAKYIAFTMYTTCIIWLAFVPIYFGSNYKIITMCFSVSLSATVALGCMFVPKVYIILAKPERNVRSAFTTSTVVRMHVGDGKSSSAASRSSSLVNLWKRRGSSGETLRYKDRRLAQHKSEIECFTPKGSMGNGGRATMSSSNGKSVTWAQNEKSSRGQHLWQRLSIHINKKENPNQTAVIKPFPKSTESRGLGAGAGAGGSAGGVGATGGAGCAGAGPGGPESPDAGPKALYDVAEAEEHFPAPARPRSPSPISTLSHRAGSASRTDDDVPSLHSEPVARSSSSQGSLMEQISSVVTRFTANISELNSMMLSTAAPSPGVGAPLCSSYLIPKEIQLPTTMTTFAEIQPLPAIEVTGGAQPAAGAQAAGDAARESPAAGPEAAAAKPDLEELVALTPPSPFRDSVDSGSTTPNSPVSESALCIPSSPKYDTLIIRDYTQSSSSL

[6] = biological target: Metabotropic glutamate receptor 1 (Homo sapiens) (UniProt Q13255); assay: Activity at mGluR1 (unknown origin)
Metabotropic glutamate receptor 1 (Homo sapiens), sequence (Q13255 19-1194 limits assumed): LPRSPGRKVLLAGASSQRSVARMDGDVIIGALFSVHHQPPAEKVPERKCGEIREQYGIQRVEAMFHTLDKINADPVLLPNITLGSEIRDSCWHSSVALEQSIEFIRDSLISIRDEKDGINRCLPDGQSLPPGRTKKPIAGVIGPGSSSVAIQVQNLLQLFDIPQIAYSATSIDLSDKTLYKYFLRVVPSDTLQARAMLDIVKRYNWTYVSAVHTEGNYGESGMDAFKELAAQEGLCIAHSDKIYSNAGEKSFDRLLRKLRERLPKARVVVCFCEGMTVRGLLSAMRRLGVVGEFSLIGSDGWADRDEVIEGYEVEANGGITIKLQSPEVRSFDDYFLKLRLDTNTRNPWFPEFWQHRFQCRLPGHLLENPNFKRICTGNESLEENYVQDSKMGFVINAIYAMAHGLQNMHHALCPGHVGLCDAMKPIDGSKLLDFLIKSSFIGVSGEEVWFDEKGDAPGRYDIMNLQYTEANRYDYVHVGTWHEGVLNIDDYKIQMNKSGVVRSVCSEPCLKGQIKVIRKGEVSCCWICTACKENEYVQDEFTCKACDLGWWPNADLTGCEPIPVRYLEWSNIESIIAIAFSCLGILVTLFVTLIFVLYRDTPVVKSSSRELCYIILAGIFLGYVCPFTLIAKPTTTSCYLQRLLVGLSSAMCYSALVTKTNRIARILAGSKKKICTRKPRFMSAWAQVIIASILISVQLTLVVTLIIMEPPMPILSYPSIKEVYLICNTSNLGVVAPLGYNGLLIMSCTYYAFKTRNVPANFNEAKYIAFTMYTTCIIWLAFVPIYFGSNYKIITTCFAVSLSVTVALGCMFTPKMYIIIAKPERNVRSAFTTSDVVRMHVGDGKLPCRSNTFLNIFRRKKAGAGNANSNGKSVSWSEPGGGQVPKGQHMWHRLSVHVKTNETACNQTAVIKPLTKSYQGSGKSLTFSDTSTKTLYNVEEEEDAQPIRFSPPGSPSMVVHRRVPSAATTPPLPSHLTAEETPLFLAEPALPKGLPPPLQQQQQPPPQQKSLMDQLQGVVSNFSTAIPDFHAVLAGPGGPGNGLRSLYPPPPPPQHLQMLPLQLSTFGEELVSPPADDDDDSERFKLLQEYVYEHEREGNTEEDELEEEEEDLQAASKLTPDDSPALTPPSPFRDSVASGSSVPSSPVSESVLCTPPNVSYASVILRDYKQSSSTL

Compound | inhibition [1] [%] | other results
O=S(=O)(c1cccc(Cl)c1)c1cnc2cc(Cl)ccc2c1N1CCC(CO)CC1 | – | concentration at 40 min [2]: 193 ng/mL; minimal effective dose [3]: 10 mg/kg; solubility [4]: 15 to 45 µM (≈ 6.77 to 20.3 µg/mL); Ki [5]: 30.9 nM
O=S(=O)(c1ccccc1)c1cnc2ccccc2c1N1CCCCC1 | 71.4 | Ki [5]: 307 nM
N#Cc1cc(F)cc(S(=O)(=O)c2cnc3cc(Cl)ccc3c2N2CCC(CO)CC2)c1 | – | concentration at 40 min [2]: 608 ng/mL; minimal effective dose [3]: > 10 mg/kg; solubility [4]: 15 to 45 µM (≈ 6.9 to 20.7 µg/mL); Ki [5]: 24.1 nM
CC1CCN(c2c(S(=O)(=O)c3ccccc3)cnc3ccccc23)CC1 | 89.2 | Ki [5]: 108 nM
CC1CCN(c2c(S(=O)(=O)c3ccc(Cl)c(Cl)c3)cnc3ccc(F)cc23)CC1 | 91 | concentration at 40 min [2]: 46 ng/mL; minimal effective dose [3]: 30 mg/kg; solubility [4]: < 3 µM; Ki [5]: 55.6 nM
Cc1ccc(S(=O)(=O)c2cnc3ccccc3c2N2CCOCC2)cc1C | – | Activity [6]: inactive
Cc1ccc(S(=O)(=O)c2cnc3ccccc3c2NCc2ccccc2)cc1 | 73.5 | Ki [5]: 198 nM
O=S(=O)(c1ccc(F)cc1)c1cnc2cc(Cl)ccc2c1N1CCC(CO)CC1 | 75 | –
Cc1ccc(S(=O)(=O)c2cnc3ccc(Cl)cc3c2N2CCC(C)CC2)cc1C | 84 | –
COc1ccc2ncc(S(=O)(=O)c3cccc(Cl)c3)c(N3CCC(C)CC3)c2c1 | -3 | –
COc1ccc(S(=O)(=O)c2cnc3cc(F)ccc3c2N2CCOCC2)cc1 | 23 | –
NS(=O)(=O)N1CCN(c2c(S(=O)(=O)c3cc(F)cc(F)c3)cnc3cc(F)ccc23)CC1 | 6.4 | –
CC1CCN(c2c(S(=O)(=O)c3cccc(C#N)c3)cnc3cc(Cl)ccc23)CC1 | 94 | –
CC1CCN(c2c(S(=O)(=O)c3ccccc3)cnc3cc(Cl)ccc23)CC1 | 93 | –
CC1CCN(c2c(S(=O)(=O)c3cc(F)cc(F)c3)cnc3c(F)cccc23)CC1 | 9 | –
COCC1CCN(c2c(S(=O)(=O)c3cccc(F)c3)cnc3cc(F)ccc23)CC1 | 70.5 | –
Cc1cc(C)cc(S(=O)(=O)c2cnc3ccc(F)cc3c2N2CCOCC2)c1 | 43 | –
Cc1ccc(S(=O)(=O)c2cnc3ccc(Cl)cc3c2N2CCC(C)CC2)cc1Cl | 81 | –
O=S(=O)(c1ccc(F)c(F)c1)c1cnc2cc(F)ccc2c1N1CCOCC1 | 56 | –

Compound | inhibition [1] [%] | other results
Cc1cc(C)cc(S(=O)(=O)c2cnc3cc(F)ccc3c2N2CCOCC2)c1 | 58 | –
N#Cc1ccc(S(=O)(=O)c2cnc3cc(F)ccc3c2N2CCOCC2)cc1 | 4 | –
CC1CCN(c2c(S(=O)(=O)c3ccc(F)c(Cl)c3)cnc3cc(F)ccc23)CC1 | 94 | –
Cc1ccc2ncc(S(=O)(=O)c3cccc(F)c3)c(N3CCOCC3)c2c1 | 10 | –
CC1CCN(c2c(S(=O)(=O)c3ccc(Cl)cc3)cnc3c(F)cccc23)CC1 | 85 | –
CC1CCN(c2c(S(=O)(=O)c3cc(F)cc(F)c3)cnc3cc(F)ccc23)CC1 | 77 to 77.2 | –
O=S(=O)(c1cc(F)cc(F)c1)c1cnc2ccc(F)cc2c1N1CCOCC1 | 3 | –
O=S(=O)(c1ccccc1)c1cnc2ccccc2c1Nc1ccccc1 | 3.6 | –
Cc1ccc2ncc(S(=O)(=O)c3ccc(F)c(Cl)c3)c(N3CCC(C)CC3)c2c1 | 93 | –
O=S(=O)(c1cccc(Cl)c1)c1cnc2cc(Cl)ccc2c1N1CCOCC1 | 81 | –
CCN(CC)c1c(S(=O)(=O)c2ccc(C)cc2)cnc2ccccc12 | 78.3 | Ki [5]: 201 nM
O=S(=O)(c1ccc(F)cc1)c1cnc2cc(F)ccc2c1N1CCOCC1 | 29 | –
CN1CCN(c2c(S(=O)(=O)c3ccccc3)cnc3ccccc23)CC1 | 7.7 | –
Cc1ccc2ncc(S(=O)(=O)c3ccc(Cl)c(Cl)c3)c(N3CCOCC3)c2c1 | 76 | –
CC1CCN(c2c(S(=O)(=O)c3ccc(F)c(Cl)c3)cnc3ccc(F)cc23)CC1 | 95 | –
CC1CCN(c2c(S(=O)(=O)c3ccc(Cl)c(Cl)c3)cnc3cc(F)ccc23)CC1 | 94 | –
Cc1ccc2ncc(S(=O)(=O)c3cccc(C#N)c3)c(N3CCC(C)CC3)c2c1 | 52 | –
O=S(=O)(c1ccc(Cl)cc1)c1cnc2c(F)cccc2c1N1CCOCC1 | 52 | –

Second part, led by results:

inhibition [1] [%] | Compound | other results
86 | CC1CCN(c2c(S(=O)(=O)c3ccc(Cl)c(Cl)c3)cnc3ccc(Cl)cc23)CC1 | concentration at 40 min [2]: 55 ng/mL; minimal effective dose [3]: > 30 mg/kg; solubility [4]: < 3 µM; Ki [5]: 103 nM
92 | CC1CCN(c2c(S(=O)(=O)c3ccc(Cl)cc3)cnc3ccc(Cl)cc23)CC1 | Ki [5]: 435 nM
79.9 | O=S(=O)(c1ccccc1)c1cnc2ccccc2c1N1CCCCCC1 | Ki [5]: 310 nM
94 | CC1CCN(c2c(S(=O)(=O)c3cc(F)cc(F)c3)cnc3cc(Cl)ccc23)CC1 | Ki [5]: 68.2 nM
94 | Cc1ccc2ncc(S(=O)(=O)c3cccc(F)c3)c(N3CCC(C)CC3)c2c1 | solubility [4]: < 3 µM
63 | O=S(=O)(c1ccc(Cl)c(Cl)c1)c1cnc2ccc(Cl)cc2c1N1CCOCC1 | –
92 | CC1CCN(c2c(S(=O)(=O)c3cccc(Cl)c3)cnc3ccc(F)cc23)CC1 | –
58 | Cc1ccc2ncc(S(=O)(=O)c3cccc(C#N)c3)c(N3CCOCC3)c2c1 | –
1 | COc1ccc2ncc(S(=O)(=O)c3ccc(OC)c(OC)c3)c(N3CCOCC3)c2c1 | –
90 | CC1CCN(c2c(S(=O)(=O)c3ccc(F)c(F)c3)cnc3cc(Cl)ccc23)CC1 | –
-2 | COc1ccc(S(=O)(=O)c2cnc3ccc(Cl)cc3c2N2CCOCC2)cc1OC | –
95 | Cc1ccc(S(=O)(=O)c2cnc3ccc(Cl)cc3c2N2CCC(C)CC2)cc1 | –
23 | COc1ccc2ncc(S(=O)(=O)c3cc(Cl)cc(Cl)c3)c(N3CCOCC3)c2c1 | –
90 | COc1ccc2ncc(S(=O)(=O)c3cccc(C#N)c3)c(N3CCC(C)CC3)c2c1 | –
2 | O=S(=O)(c1ccc(F)c(F)c1)c1cnc2ccc(Cl)cc2c1N1CCOCC1 | –
93 | COc1ccc2ncc(S(=O)(=O)c3ccc(Cl)cc3)c(N3CCOCC3)c2c1 | –

inhibition [1] [%] | Compound | other results
83 | Cc1cc(C)cc(S(=O)(=O)c2cnc3ccc(F)cc3c2N2CCC(C)CC2)c1 | –
89 | Cc1ccc(S(=O)(=O)c2cnc3cc(F)ccc3c2N2CCC(C)CC2)cc1F | –
34 | Cc1ccc2ncc(S(=O)(=O)c3cc(F)cc(F)c3)c(N3CCOCC3)c2c1 | –
2 | N#Cc1ccc(S(=O)(=O)c2cnc3cc(Cl)ccc3c2N2CCOCC2)cc1 | –
80 | CC1CCN(c2c(S(=O)(=O)c3ccc(Cl)cc3)cnc3ccc(F)cc23)CC1 | –
4 to 4.1 | O=S(=O)(c1cccc(F)c1)c1cnc2cc(F)ccc2c1N1CCOCC1 | –
89 | Cc1ccc(S(=O)(=O)c2cnc3cc(Cl)ccc3c2N2CCC(C)CC2)cc1Cl | –
90 | COc1ccc2ncc(S(=O)(=O)c3ccc(C)cc3)c(N3CCC(C)CC3)c2c1 | –
71 to 71.4 | N#Cc1cccc(S(=O)(=O)c2cnc3cc(F)ccc3c2N2CCOCC2)c1 | –
77 | O=S(=O)(c1cc(Cl)cc(Cl)c1)c1cnc2c(F)cccc2c1N1CCOCC1 | –
20 | COc1ccc2ncc(S(=O)(=O)c3cccc(C#N)c3)c(N3CCOCC3)c2c1 | –
-3 | COc1ccc2ncc(S(=O)(=O)c3ccc(OC)c(OC)c3)c(N3CCC(C)CC3)c2c1 | –
70 | COc1cccc(S(=O)(=O)c2cnc3cc(Cl)ccc3c2N2CCOCC2)c1 | –
90 | COc1cccc(S(=O)(=O)c2cnc3cc(F)ccc3c2N2CCC(C)CC2)c1 | –
93 | Cc1ccc(S(=O)(=O)c2cnc3c(F)cccc3c2N2CCC(C)CC2)cc1 | –

Source: ChEMBL document CHEMBL4052615, “Discovery of 4-amino-3-arylsulfoquinolines, a novel non-acetylenic chemotype of metabotropic glutamate 5 (mGlu5) receptor negative allosteric modulators” (Eur J Med Chem, 2017)
